# Laboratory results: ChEMBL document CHEMBL4706590, “Design and characterization of cereblon-mediated androgen receptor proteolysis-targeting chimeras” (Eur J Med Chem, 2020)
# System: VCaP
# Assay: Antiproliferative activity against human VCaP cells assessed as reduction in cell viability after 6 days by CellTiter-Glo assay
# Format: functional
# Conditions: 144 h, time 6 day
# In short: (§1)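 LNCaP seeded at 1.5 × 10³ and VCaP at 4 × 10³ cells per well in 96-well plates. Cells grown in IMDM with 10% FBS and antibiotic-antimycotic at 37 °C, 5% CO2, with DMSO as vehicle. IC50 from nonlinear regression of log(inhibitor) versus response.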
row,SMILES,CC50 [nM]
1,CC1(C)[C@H](NC(=O)c2ccc(N3CCN(C4CC5(CCN(C(=O)C6CN(c7ccc8nnn(C9CCC(=O)NC9=O)c(=O)c8c7)C6)CC5)C4)CC3)cc2)C(C)(C)[C@H]1Oc1ccc(C#N)c(Cl)c1 (stereo partly drawn),135
2,CC1(C)[C@H](NC(=O)c2ccc(N3CCN(CCC4CCN(C(=O)COc5ccc6nnn(C7CCC(=O)NC7=O)c(=O)c6c5)CC4)CC3)cc2)C(C)(C)[C@H]1Oc1ccc(C#N)c(Cl)c1 (stereo partly drawn),46
3,CC1(C)[C@H](NC(=O)c2ccc(N3CCN(CC4CCN(c5ccc6nnn(C7CCC(=O)NC7=O)c(=O)c6c5)CC4)CC3)cc2)C(C)(C)[C@H]1Oc1ccc(C#N)c(Cl)c1 (stereo partly drawn),81
4,CC1(C)[C@H](NC(=O)c2ccc(N3CCN(CCOC4CCN(C(=O)C5CCN(c6ccc7nnn(C8CCC(=O)NC8=O)c(=O)c7c6)CC5)CC4)CC3)cc2)C(C)(C)[C@H]1Oc1ccc(C#N)c(Cl)c1 (stereo partly drawn),80
5,CC1(C)[C@H](NC(=O)c2ccc(N3CCN(CC4CCN(C(=O)CNc5ccc6nnn(C7CCC(=O)NC7=O)c(=O)c6c5)CC4)CC3)cc2)C(C)(C)[C@H]1Oc1ccc(C#N)c(Cl)c1 (stereo partly drawn),3820

# System: LNCaP
# Assay: Antiproliferative activity against human LNCaP cells assessed as reduction in cell viability after 6 days by CellTiter-Glo assay
# Format: functional
# Conditions: 144 h, time 6 day
# In short: as §1
row,SMILES,CC50 [nM]
1,CC1(C)[C@H](NC(=O)c2ccc(N3CCN(C4CC5(CCN(C(=O)C6CN(c7ccc8nnn(C9CCC(=O)NC9=O)c(=O)c8c7)C6)CC5)C4)CC3)cc2)C(C)(C)[C@H]1Oc1ccc(C#N)c(Cl)c1 (stereo partly drawn),312
2,CC1(C)[C@H](NC(=O)c2ccc(N3CCN(CCC4CCN(C(=O)COc5ccc6nnn(C7CCC(=O)NC7=O)c(=O)c6c5)CC4)CC3)cc2)C(C)(C)[C@H]1Oc1ccc(C#N)c(Cl)c1 (stereo partly drawn),3180
3,CC1(C)[C@H](NC(=O)c2ccc(N3CCN(CC4CCN(c5ccc6nnn(C7CCC(=O)NC7=O)c(=O)c6c5)CC4)CC3)cc2)C(C)(C)[C@H]1Oc1ccc(C#N)c(Cl)c1 (stereo partly drawn),259
4,CC1(C)[C@H](NC(=O)c2ccc(N3CCN(CCOC4CCN(C(=O)C5CCN(c6ccc7nnn(C8CCC(=O)NC8=O)c(=O)c7c6)CC5)CC4)CC3)cc2)C(C)(C)[C@H]1Oc1ccc(C#N)c(Cl)c1 (stereo partly drawn),847
5,CC1(C)[C@H](NC(=O)c2ccc(N3CCN(CC4CCN(C(=O)CNc5ccc6nnn(C7CCC(=O)NC7=O)c(=O)c6c5)CC4)CC3)cc2)C(C)(C)[C@H]1Oc1ccc(C#N)c(Cl)c1 (stereo partly drawn),117

# Target: T1, Protein cereblon/Androgen receptor (Homo sapiens, UniProt P10275+Q96SW2)
# Assay: Protac activity at CRBN/AR in human LNCaP cells assessed as AR degradation at 0.1 uM by western blotting analysis relative to control
# Format: cell-based
# Conditions: not given
# In short: (§2)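 LNCaP (IMDM) or 22RV1 (RPMI 1640) cells with 10% FBS at 37 °C, 5% CO2, treated with DMSO vehicle as control. Cells lysed in RIPA buffer (50 mM Tris-HCl pH 7.5, 150 mM NaCl, 1% Triton X-100, 0.1% SDS, 0.5% deoxycholate, protease inhibitors). Protein quantified by Bradford assay. Immunoblotted for AR with tubulin as loading control, HRP chemiluminescence detection.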
# T1 sequence (P10275 whole entry, looked up): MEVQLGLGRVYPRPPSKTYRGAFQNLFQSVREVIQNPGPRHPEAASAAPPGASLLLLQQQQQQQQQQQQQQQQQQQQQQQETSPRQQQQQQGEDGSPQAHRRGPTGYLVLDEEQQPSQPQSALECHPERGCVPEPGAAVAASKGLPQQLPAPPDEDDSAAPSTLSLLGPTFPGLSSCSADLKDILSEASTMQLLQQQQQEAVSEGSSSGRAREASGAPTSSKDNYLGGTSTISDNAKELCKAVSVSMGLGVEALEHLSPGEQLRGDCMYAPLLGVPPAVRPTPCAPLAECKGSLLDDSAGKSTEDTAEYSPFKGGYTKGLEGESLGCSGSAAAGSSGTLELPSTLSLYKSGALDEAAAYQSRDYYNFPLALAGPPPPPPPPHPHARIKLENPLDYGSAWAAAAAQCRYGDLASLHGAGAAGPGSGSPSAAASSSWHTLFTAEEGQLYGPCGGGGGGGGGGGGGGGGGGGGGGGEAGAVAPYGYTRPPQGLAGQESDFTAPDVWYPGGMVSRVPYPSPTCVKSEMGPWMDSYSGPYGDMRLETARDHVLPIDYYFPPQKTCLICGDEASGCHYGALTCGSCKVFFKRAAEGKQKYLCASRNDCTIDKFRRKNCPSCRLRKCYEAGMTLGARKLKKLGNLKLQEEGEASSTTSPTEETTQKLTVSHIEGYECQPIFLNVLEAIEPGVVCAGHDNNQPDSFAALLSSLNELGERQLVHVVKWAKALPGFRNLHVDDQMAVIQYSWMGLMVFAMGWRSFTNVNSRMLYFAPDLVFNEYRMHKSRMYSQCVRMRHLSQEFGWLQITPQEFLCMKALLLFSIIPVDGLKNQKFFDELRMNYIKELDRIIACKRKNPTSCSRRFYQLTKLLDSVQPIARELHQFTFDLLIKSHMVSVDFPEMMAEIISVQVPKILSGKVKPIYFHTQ
# T1 sequence (Q96SW2 whole entry, looked up): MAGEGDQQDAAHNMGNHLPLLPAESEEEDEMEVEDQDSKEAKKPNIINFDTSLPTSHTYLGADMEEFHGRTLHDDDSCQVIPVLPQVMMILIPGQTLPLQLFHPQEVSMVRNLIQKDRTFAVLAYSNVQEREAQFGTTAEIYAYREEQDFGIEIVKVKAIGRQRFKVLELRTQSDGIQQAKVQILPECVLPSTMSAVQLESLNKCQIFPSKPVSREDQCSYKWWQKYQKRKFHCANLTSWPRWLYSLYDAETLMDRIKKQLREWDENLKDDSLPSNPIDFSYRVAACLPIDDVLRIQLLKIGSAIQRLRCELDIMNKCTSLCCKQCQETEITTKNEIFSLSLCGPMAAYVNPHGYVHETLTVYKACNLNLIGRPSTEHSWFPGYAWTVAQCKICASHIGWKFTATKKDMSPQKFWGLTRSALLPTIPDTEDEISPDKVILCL
row,Activity [%],SMILES
1,0,CC1(C)[C@H](NC(=O)c2ccc(N3CCN(CCC4CCN(C(=O)COc5ccc6nnn(C7CCC(=O)NC7=O)c(=O)c6c5)CC4)CC3)cc2)C(C)(C)[C@H]1Oc1ccc(C#N)c(Cl)c1 (stereo partly drawn)
2,70,CC1(C)[C@H](NC(=O)c2ccc(N3CCN(CC4CCN(C(=O)CNc5ccc6nnn(C7CCC(=O)NC7=O)c(=O)c6c5)CC4)CC3)cc2)C(C)(C)[C@H]1Oc1ccc(C#N)c(Cl)c1 (stereo partly drawn)

# The remaining lines, values behind:
row,SMILES,Activity [%]
1,CC1(C)[C@H](NC(=O)c2ccc(N3CCN(C4CC5(CCN(C(=O)C6CN(c7ccc8nnn(C9CCC(=O)NC9=O)c(=O)c8c7)C6)CC5)C4)CC3)cc2)C(C)(C)[C@H]1Oc1ccc(C#N)c(Cl)c1 (stereo partly drawn),0
2,CC1(C)[C@H](NC(=O)c2ccc(N3CCN(CC4CCN(c5ccc6nnn(C7CCC(=O)NC7=O)c(=O)c6c5)CC4)CC3)cc2)C(C)(C)[C@H]1Oc1ccc(C#N)c(Cl)c1 (stereo partly drawn),79
3,CC1(C)[C@H](NC(=O)c2ccc(N3CCN(CCOC4CCN(C(=O)C5CCN(c6ccc7nnn(C8CCC(=O)NC8=O)c(=O)c7c6)CC5)CC4)CC3)cc2)C(C)(C)[C@H]1Oc1ccc(C#N)c(Cl)c1 (stereo partly drawn),72

# System: not listed separately
# Assay: Metabolic stability in mouse liver microsomes assessed as compound remaining at 1 uM after 30 mins in presence of NADPH-regenerating system
# Format: ADME, Microsome
# Conditions: read-out: Stabilty
# In short: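 Mouse liver microsomes at 0.5 mg protein/mL in 100 mM PBS, pH 7.4. Reaction started with NADPH-regenerating solution (1.3 mM NADP+, 3.3 mM glucose-6-phosphate, 0.4 U/mL G6PDH, 3.3 mM MgCl2). Incubated 30 min at 37 °C, stopped with ice-cold acetonitrile, centrifuged. Percent remaining reported as mean ± SD, n = 3.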
row,"remaining at 0.5 h, 1 µM [%]",SMILES
1,2.98,CC1(C)[C@H](NC(=O)c2ccc(N3CCN(CCC4CCN(C(=O)COc5ccc6nnn(C7CCC(=O)NC7=O)c(=O)c6c5)CC4)CC3)cc2)C(C)(C)[C@H]1Oc1ccc(C#N)c(Cl)c1 (stereo partly drawn)
2,71.7,CC1(C)[C@H](NC(=O)c2ccc(N3CCN(CC4CCN(c5ccc6nnn(C7CCC(=O)NC7=O)c(=O)c6c5)CC4)CC3)cc2)C(C)(C)[C@H]1Oc1ccc(C#N)c(Cl)c1 (stereo partly drawn)
3,78.4,CC1(C)[C@H](NC(=O)c2ccc(N3CCN(CCOC4CCN(C(=O)C5CCN(c6ccc7nnn(C8CCC(=O)NC8=O)c(=O)c7c6)CC5)CC4)CC3)cc2)C(C)(C)[C@H]1Oc1ccc(C#N)c(Cl)c1 (stereo partly drawn)

# Target: T1, Protein cereblon/Androgen receptor
# Assay: Protac activity at CRBN/AR in human LNCaP cells assessed as AR degradation at 1 uM by Western blotting analysis relative to control
# Format: cell-based
# Conditions: not given
# In short: as §2
row,Activity [%],SMILES
1,50,CC1(C)[C@H](NC(=O)c2ccc(N3CCN(CCC4CCN(C(=O)COc5ccc6nnn(C7CCC(=O)NC7=O)c(=O)c6c5)CC4)CC3)cc2)C(C)(C)[C@H]1Oc1ccc(C#N)c(Cl)c1 (stereo partly drawn)
2,89,CC1(C)[C@H](NC(=O)c2ccc(N3CCN(CC4CCN(C(=O)CNc5ccc6nnn(C7CCC(=O)NC7=O)c(=O)c6c5)CC4)CC3)cc2)C(C)(C)[C@H]1Oc1ccc(C#N)c(Cl)c1 (stereo partly drawn)

# Further lines, the compound ahead of its results:
row,SMILES,Activity [%]
1,CC1(C)[C@H](NC(=O)c2ccc(N3CCN(C4CC5(CCN(C(=O)C6CN(c7ccc8nnn(C9CCC(=O)NC9=O)c(=O)c8c7)C6)CC5)C4)CC3)cc2)C(C)(C)[C@H]1Oc1ccc(C#N)c(Cl)c1 (stereo partly drawn),79
2,CC1(C)[C@H](NC(=O)c2ccc(N3CCN(CC4CCN(c5ccc6nnn(C7CCC(=O)NC7=O)c(=O)c6c5)CC4)CC3)cc2)C(C)(C)[C@H]1Oc1ccc(C#N)c(Cl)c1 (stereo partly drawn),91
3,CC1(C)[C@H](NC(=O)c2ccc(N3CCN(CCOC4CCN(C(=O)C5CCN(c6ccc7nnn(C8CCC(=O)NC8=O)c(=O)c7c6)CC5)CC4)CC3)cc2)C(C)(C)[C@H]1Oc1ccc(C#N)c(Cl)c1 (stereo partly drawn),92

# Target: T1, Protein cereblon/Androgen receptor
# Assay: Protac activity at CRBN/AR in human LNCaP cells assessed as AR degradation at 10 uM by Western blotting analysis relative to control
# Format: cell-based
# Conditions: not given
# In short: as §2
row,Activity [%],SMILES
1,82,CC1(C)[C@H](NC(=O)c2ccc(N3CCN(CCC4CCN(C(=O)COc5ccc6nnn(C7CCC(=O)NC7=O)c(=O)c6c5)CC4)CC3)cc2)C(C)(C)[C@H]1Oc1ccc(C#N)c(Cl)c1 (stereo partly drawn)
2,35,CC1(C)[C@H](NC(=O)c2ccc(N3CCN(CC4CCN(C(=O)CNc5ccc6nnn(C7CCC(=O)NC7=O)c(=O)c6c5)CC4)CC3)cc2)C(C)(C)[C@H]1Oc1ccc(C#N)c(Cl)c1 (stereo partly drawn)

# Continued, compound first:
row,SMILES,Activity [%]
1,CC1(C)[C@H](NC(=O)c2ccc(N3CCN(C4CC5(CCN(C(=O)C6CN(c7ccc8nnn(C9CCC(=O)NC9=O)c(=O)c8c7)C6)CC5)C4)CC3)cc2)C(C)(C)[C@H]1Oc1ccc(C#N)c(Cl)c1 (stereo partly drawn),0
2,CC1(C)[C@H](NC(=O)c2ccc(N3CCN(CC4CCN(c5ccc6nnn(C7CCC(=O)NC7=O)c(=O)c6c5)CC4)CC3)cc2)C(C)(C)[C@H]1Oc1ccc(C#N)c(Cl)c1 (stereo partly drawn),95
3,CC1(C)[C@H](NC(=O)c2ccc(N3CCN(CCOC4CCN(C(=O)C5CCN(c6ccc7nnn(C8CCC(=O)NC8=O)c(=O)c7c6)CC5)CC4)CC3)cc2)C(C)(C)[C@H]1Oc1ccc(C#N)c(Cl)c1 (stereo partly drawn),98
